Measurements published in ChEMBL document CHEMBL5058577, “EUbOPEN Chemogenomics Library 2 (Multiplex)” (2022).

Tested on: U2OS
Assay: Multiplex assay against U2OS
Assay type: toxicity, cell-based
Details: human
In short: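 Values for tubulin, mitochondrial-mass and membrane-permeability phenotypes are per cents of cells with healthy nuclei. These cells were identified by CellPathfinder machine-learning gating of live cells that had been stained at seeding with Hoechst33342, BioTracker Green Microtubule Cytoskeleton Dye, MitoTracker Red and Annexin V Alexa Fluor 680 and imaged on a CQ1 microscope at 37°C and 5% CO2 after compound addition. The gating first set Hoechst high-intensity objects apart from normal cells, then split normal cells into healthy, pyknosed or fragmented nuclei, and pyknosed cells into mitotic or apoptotic.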

[1] = 12 h, 1 µM, compound concentration 1 uM, replicate 1
[2] = 12 h, 1 µM, compound concentration 1 uM, replicate 2
[3] = 12 h, 10 µM, compound concentration 10 uM, replicate 1
[4] = 12 h, 10 µM, compound concentration 10 uM, replicate 2
[5] = 24 h, 1 µM, compound concentration 1 uM, replicate 1
[6] = 24 h, 1 µM, compound concentration 1 uM, replicate 2
[7] = 24 h, 10 µM, compound concentration 10 uM, replicate 1
[8] = 24 h, 10 µM, compound concentration 10 uM, replicate 2
[9] = 48 h, 1 µM, compound concentration 1 uM, replicate 1
[10] = 48 h, 1 µM, compound concentration 1 uM, replicate 2
[11] = 48 h, 10 µM, compound concentration 10 uM, replicate 1
[12] = 48 h, 10 µM, compound concentration 10 uM, replicate 2

## Cn1cc(C(=O)OCC2CCN(CCNS(C)(=O)=O)CC2)c2ccccc21
[1]
  Population Apoptotic (%): 73%
  Population Fragmented Nuclei (%): 27%
  Population Healthy Nuclei (%): 63%
  Population Hoechst High Intensity Objects (%): 3%
  Population Membrane Permeable-Phenotype (%): 7%
  Population Mitochondria Different-Phenotype (%): 4%
  Population Mitotic Cells (%): 26%
  Population Normal (%): 96%
  Population Pyknosed Nuclei (%): 8%
  Population Tubulin-Different-Phenotype (%): 5%
  Total Cell Count: 226
[2]
  Population Apoptotic (%): 77%
  Population Fragmented Nuclei (%): 20%
  Population Healthy Nuclei (%): 71%
  Population Hoechst High Intensity Objects (%): 0%
  Population Membrane Permeable-Phenotype (%): 13%
  Population Mitochondria Different-Phenotype (%): 5%
  Population Mitotic Cells (%): 22%
  Population Normal (%): 100%
  Population Tubulin-Different-Phenotype (%): 6%
  Total Cell Count: 110
[3]
  Population Apoptotic (%): 53%
  Population Fragmented Nuclei (%): 36%
  Population Healthy Nuclei (%): 58%
  Population Hoechst High Intensity Objects (%): 0%
  Population Membrane Permeable-Phenotype (%): 10%
  Population Mitochondria Different-Phenotype (%): 5%
  Population Mitotic Cells (%): 46%
  Population Normal (%): 99%
  Population Pyknosed Nuclei (%): 5%
  Population Tubulin-Different-Phenotype (%): 5%
  Total Cell Count: 252
[4]
  Population Apoptotic (%): 57%
  Population Fragmented Nuclei (%): 18%
  Population Healthy Nuclei (%): 76%
  Population Hoechst High Intensity Objects (%): 1%
  Population Membrane Permeable-Phenotype (%): 17%
  Population Mitochondria Different-Phenotype (%): 13%
  Population Mitotic Cells (%): 42%
  Population Normal (%): 98%
  Population Tubulin-Different-Phenotype (%): 9%
  Total Cell Count: 137
[5]
  Population Apoptotic (%): 95%
  Population Fragmented Nuclei (%): 26%
  Population Healthy Nuclei (%): 65%
  Population Hoechst High Intensity Objects (%): 2%
  Population Membrane Permeable-Phenotype (%): 4%
  Population Mitochondria Different-Phenotype (%): 2%
  Population Mitotic Cells (%): 4%
  Population Normal (%): 97%
  Population Pyknosed Nuclei (%): 8%
  Population Tubulin-Different-Phenotype (%): 3%
  Total Cell Count: 263
[6]
  Population Apoptotic (%): 100%
  Population Fragmented Nuclei (%): 17%
  Population Healthy Nuclei (%): 78%
  Population Hoechst High Intensity Objects (%): 0%
  Population Membrane Permeable-Phenotype (%): 10%
  Population Mitochondria Different-Phenotype (%): 5%
  Population Mitotic Cells (%): 0%
  Population Normal (%): 100%
  Population Pyknosed Nuclei (%): 4%
  Population Tubulin-Different-Phenotype (%): 6%
  Total Cell Count: 144
[7]
  Population Apoptotic (%): 92%
  Population Fragmented Nuclei (%): 33%
  Population Healthy Nuclei (%): 61%
  Population Hoechst High Intensity Objects (%): 2%
  Population Membrane Permeable-Phenotype (%): 11%
  Population Mitochondria Different-Phenotype (%): 5%
  Population Mitotic Cells (%): 7%
  Population Normal (%): 97%
  Population Pyknosed Nuclei (%): 4%
  Population Tubulin-Different-Phenotype (%): 4%
  Total Cell Count: 281
[8]
  Population Apoptotic (%): 64%
  Population Fragmented Nuclei (%): 16%
  Population Healthy Nuclei (%): 73%
  Population Hoechst High Intensity Objects (%): 1%
  Population Membrane Permeable-Phenotype (%): 12%
  Population Mitochondria Different-Phenotype (%): 8%
  Population Mitotic Cells (%): 35%
  Population Normal (%): 98%
  Population Pyknosed Nuclei (%): 9%
  Population Tubulin-Different-Phenotype (%): 8%
  Total Cell Count: 150
[9]
  Population Apoptotic (%): 91%
  Population Fragmented Nuclei (%): 20%
  Population Healthy Nuclei (%): 69%
  Population Hoechst High Intensity Objects (%): 1%
  Population Membrane Permeable-Phenotype (%): 8%
  Population Mitochondria Different-Phenotype (%): 3%
  Population Mitotic Cells (%): 8%
  Population Normal (%): 98%
  Population Pyknosed Nuclei (%): 9%
  Population Tubulin-Different-Phenotype (%): 5%
  Total Cell Count: 372
[10]
  Population Apoptotic (%): 57%
  Population Fragmented Nuclei (%): 13%
  Population Healthy Nuclei (%): 75%
  Population Hoechst High Intensity Objects (%): 2%
  Population Membrane Permeable-Phenotype (%): 6%
  Population Mitochondria Different-Phenotype (%): 5%
  Population Mitotic Cells (%): 42%
  Population Normal (%): 97%
  Population Pyknosed Nuclei (%): 10%
  Population Tubulin-Different-Phenotype (%): 4%
  Total Cell Count: 182
[11]
  Population Apoptotic (%): 88%
  Population Fragmented Nuclei (%): 30%
  Population Healthy Nuclei (%): 58%
  Population Hoechst High Intensity Objects (%): 1%
  Population Membrane Permeable-Phenotype (%): 9%
  Population Mitochondria Different-Phenotype (%): 4%
  Population Mitotic Cells (%): 11%
  Population Normal (%): 98%
  Population Pyknosed Nuclei (%): 10%
  Population Tubulin-Different-Phenotype (%): 7%
  Total Cell Count: 341
[12]
  Population Apoptotic (%): 75%
  Population Fragmented Nuclei (%): 9%
  Population Healthy Nuclei (%): 79%
  Population Hoechst High Intensity Objects (%): 3%
  Population Membrane Permeable-Phenotype (%): 13%
  Population Mitochondria Different-Phenotype (%): 6%
  Population Mitotic Cells (%): 25%
  Population Normal (%): 97%
  Population Tubulin-Different-Phenotype (%): 5%
  Total Cell Count: 200

## OCCCNc1cc(-c2ccnc(Nc3cccc(Cl)c3)n2)ccn1
[1]
  Population Apoptotic (%): 88%
  Population Fragmented Nuclei (%): 38%
  Population Healthy Nuclei (%): 52%
  Population Hoechst High Intensity Objects (%): 3%
  Population Membrane Permeable-Phenotype (%): 8%
  Population Mitochondria Different-Phenotype (%): 4%
  Population Mitotic Cells (%): 11%
  Population Normal (%): 97%
  Population Pyknosed Nuclei (%): 9%
  Population Tubulin-Different-Phenotype (%): 4%
  Total Cell Count: 200
[2]
  Population Apoptotic (%): 80%
  Population Fragmented Nuclei (%): 27%
  Population Healthy Nuclei (%): 51%
  Population Hoechst High Intensity Objects (%): 5%
  Population Membrane Permeable-Phenotype (%): 10%
  Population Mitochondria Different-Phenotype (%): 18%
  Population Mitotic Cells (%): 20%
  Population Normal (%): 94%
  Population Pyknosed Nuclei (%): 20%
  Population Tubulin-Different-Phenotype (%): 5%
  Total Cell Count: 76
[3]
  Population Apoptotic (%): 85%
  Population Fragmented Nuclei (%): 37%
  Population Healthy Nuclei (%): 56%
  Population Hoechst High Intensity Objects (%): 4%
  Population Membrane Permeable-Phenotype (%): 46%
  Population Mitochondria Different-Phenotype (%): 36%
  Population Mitotic Cells (%): 14%
  Population Normal (%): 95%
  Population Pyknosed Nuclei (%): 6%
  Population Tubulin-Different-Phenotype (%): 46%
  Total Cell Count: 237
[4]
  Population Apoptotic (%): 91%
  Population Fragmented Nuclei (%): 24%
  Population Healthy Nuclei (%): 64%
  Population Hoechst High Intensity Objects (%): 10%
  Population Membrane Permeable-Phenotype (%): 47%
  Population Mitochondria Different-Phenotype (%): 51%
  Population Mitotic Cells (%): 8%
  Population Normal (%): 89%
  Population Pyknosed Nuclei (%): 11%
  Population Tubulin-Different-Phenotype (%): 61%
  Total Cell Count: 118
[5]
  Population Apoptotic (%): 96%
  Population Fragmented Nuclei (%): 43%
  Population Healthy Nuclei (%): 43%
  Population Hoechst High Intensity Objects (%): 7%
  Population Membrane Permeable-Phenotype (%): 10%
  Population Mitochondria Different-Phenotype (%): 10%
  Population Mitotic Cells (%): 4%
  Population Normal (%): 92%
  Population Pyknosed Nuclei (%): 13%
  Population Tubulin-Different-Phenotype (%): 6%
  Total Cell Count: 200
[6]
  Population Apoptotic (%): 94%
  Population Fragmented Nuclei (%): 40%
  Population Healthy Nuclei (%): 33%
  Population Membrane Permeable-Phenotype (%): 16%
  Population Mitochondria Different-Phenotype (%): 25%
  Population Mitotic Cells (%): 5%
  Population Pyknosed Nuclei (%): 25%
  Population Tubulin-Different-Phenotype (%): 16%
  Total Cell Count: 77
[7]
  Population Apoptotic (%): 88%
  Population Fragmented Nuclei (%): 37%
  Population Healthy Nuclei (%): 50%
  Population Hoechst High Intensity Objects (%): 11%
  Population Membrane Permeable-Phenotype (%): 34%
  Population Mitochondria Different-Phenotype (%): 40%
  Population Mitotic Cells (%): 12%
  Population Normal (%): 88%
  Population Pyknosed Nuclei (%): 12%
  Population Tubulin-Different-Phenotype (%): 37%
  Total Cell Count: 229
[8]
  Population Apoptotic (%): 95%
  Population Fragmented Nuclei (%): 30%
  Population Healthy Nuclei (%): 49%
  Population Hoechst High Intensity Objects (%): 12%
  Population Membrane Permeable-Phenotype (%): 43%
  Population Mitochondria Different-Phenotype (%): 54%
  Population Mitotic Cells (%): 4%
  Population Normal (%): 87%
  Population Pyknosed Nuclei (%): 20%
  Population Tubulin-Different-Phenotype (%): 61%
  Total Cell Count: 128
[9]
  Population Apoptotic (%): 95%
  Population Fragmented Nuclei (%): 56%
  Population Healthy Nuclei (%): 22%
  Population Hoechst High Intensity Objects (%): 16%
  Population Membrane Permeable-Phenotype (%): 30%
  Population Mitochondria Different-Phenotype (%): 14%
  Population Mitotic Cells (%): 4%
  Population Normal (%): 83%
  Population Pyknosed Nuclei (%): 21%
  Population Tubulin-Different-Phenotype (%): 26%
  Total Cell Count: 227
[10]
  Population Apoptotic (%): 100%
  Population Fragmented Nuclei (%): 59%
  Population Healthy Nuclei (%): 11%
  Population Hoechst High Intensity Objects (%): 12%
  Population Mitochondria Different-Phenotype (%): 20%
  Population Mitotic Cells (%): 0%
  Population Normal (%): 87%
  Population Pyknosed Nuclei (%): 28%
  Population Tubulin-Different-Phenotype (%): 10%
  Total Cell Count: 99
[11]
  Population Apoptotic (%): 94%
  Population Fragmented Nuclei (%): 47%
  Population Healthy Nuclei (%): 31%
  Population Hoechst High Intensity Objects (%): 21%
  Population Membrane Permeable-Phenotype (%): 43%
  Population Mitochondria Different-Phenotype (%): 45%
  Population Mitotic Cells (%): 5%
  Population Normal (%): 78%
  Population Pyknosed Nuclei (%): 21%
  Population Tubulin-Different-Phenotype (%): 45%
  Total Cell Count: 223
[12]
  Population Apoptotic (%): 96%
  Population Fragmented Nuclei (%): 50%
  Population Healthy Nuclei (%): 25%
  Population Hoechst High Intensity Objects (%): 23%
  Population Membrane Permeable-Phenotype (%): 65%
  Population Mitochondria Different-Phenotype (%): 34%
  Population Mitotic Cells (%): 4%
  Population Normal (%): 76%
  Population Pyknosed Nuclei (%): 24%
  Population Tubulin-Different-Phenotype (%): 65%
  Total Cell Count: 134
